Activity calls are given as the source filed them. No cut-off for these calls is given here.
Assays:
Staphylococcus aureus [1] = experiment: Antibacterial activity against methicillin-resistant Staphylococcus aureus clinical isolate 10076B SPA type 2 after 24 hrs by microbroth dilution method; format: functional
Procedure, shortened: (§1)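 MRSA isolates from ICU surfaces, stored at −80 °C and grown in Mueller-Hinton broth. Overnight cultures diluted and added to serially diluted compound at ~10⁵ CFU/mL, broth microdilution. Plates incubated 24 h at 37 °C, growth read as absorbance at 620 nm. MIC99 taken as the lowest concentration giving complete growth inhibition.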

Staphylococcus aureus [2] = experiment: Antibacterial activity against Staphylococcus aureus RN4220 ATCC 35556 at 0.5 times MIC99 after 24 hrs by checkerboard assay in presence of kanamycin; format: functional
Procedure, shortened: (§2)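 Checkerboard assay: compound serially diluted along one axis of a 96-well plate and antibiotic along the other, in LB. Each well inoculated with 2 × 10⁴ CFU and incubated 24 h at 37 °C. ΣFIC = FIC A + FIC B, where each FIC is the combination MIC99 divided by the MIC99 of that drug alone.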

Staphylococcus aureus [3] = experiment: Antibacterial activity against Staphylococcus aureus RN4220 ATCC 35556 in early exponential-phase assessed as lysis of cells at 2 times MIC99 after 30 to 60 mins by transmission electron microscopy; format: functional, organism-based
Procedure, shortened: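 Cells grown in LB to early exponential phase (OD600 ~0.4). Exposed to 2× MIC99 for 15–60 min, washed twice in phosphate buffer, fixed in 2.5% glutaraldehyde, then imaged by transmission electron microscopy.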

Caenorhabditis elegans [4] = experiment: Toxicity in adult L4/juvenile L1 stages of Caenorhabditis elegans N2 assessed as effect on viable eggs production at 64 ug/ml incubated for 96 hrs measured every 12 hrs; format: organism-based; details: in vivo
Procedure, shortened: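 C. elegans N2 maintained on NGM agar at 22 °C. Compound mixed into molten NGM agar at 64 μg/mL. L4 adults, L1 juveniles and synchronized eggs transferred onto test plates and kept 96 h at 22 °C. Checked every 12 h for death, development and egg production. Gentamicin and […] as controls.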

[5] = Selectivity index, ratio of CC50 for human A549 cells to MIC99 for Pseudomonas aeruginosa PAO1 ATCC 47085; format: toxicity, cell-based; details: read-out: Selectivity Index
Procedure, shortened: (§3)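 CC50: HEK293T/17 or A549 cells seeded at 10⁴ per well in DMEM with 10% FBS at 37 °C, 5% CO2. After 24 h, wells PBS-washed and serially diluted compound applied for 48 h, with viability read by MTS and CC50 taken by nonlinear regression. MIC99 by CLSI broth microdilution, overnight at 37 °C without shaking, from three independent tests. SI = CC50/MIC99.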

Staphylococcus aureus [6] = experiment: Bactericidal activity against Staphylococcus aureus RN4220 ATCC 35556 assessed as reduction in bacterial burden at 4 times MIC99; format: functional
Staphylococcus aureus [7] = experiment: Antibacterial activity against methicillin-resistant Staphylococcus aureus clinical isolate 20225B SPA type 15 after 24 hrs by microbroth dilution method; format: functional; procedure, shortened: as §1
[8] = Selectivity index, ratio of CC50 for HEK293T/17 cells to MIC99 for methicillin-resistant Staphylococcus aureus clinical isolate
Caenorhabditis elegans [9] = experiment: Toxicity in adult L4/juvenile L1 stages of Caenorhabditis elegans N2 assessed as deleterious effect on genotype at 64 ug/ml incubated for 96 hrs measured every 12 hrs; format: organism-based; details: in vivo
[10] = Selectivity index, ratio of CC50 for HEK293T/17 cells to MIC99 for Escherichia coli ANS1; procedure, shortened: as §3
Staphylococcus aureus [11] = experiment: Potentiation of kanamycin-induced antibacterial activity against Staphylococcus aureus RN4220 ATCC 35556 assessed as kanamycin MIC at 0.5 times MIC99 after 24 hrs by checkerboard assay (reference value: 16 ug/ml); format: functional; details: RN4220 ATCC 35556, 24 h; procedure, shortened: as §2
Staphylococcus aureus [12] = experiment: Antibacterial activity against methicillin-resistant Staphylococcus aureus clinical isolate at MIC99 after 12 hrs by microbroth dilution method in presence of 10% fetal bovine serum; format: functional, organism-based
Procedure, shortened: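 Broth microdilution MIC99 run with 10% fetal bovine serum in the medium, after 12 h preincubation of compound with the serum. Plates incubated overnight at 37 °C without shaking. MIC99 taken as the lowest concentration giving complete growth inhibition.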

Cl.Cl.S=C(NCCCNCCCCCNCCCNC(=S)NCC(c1ccccc1)c1ccccc1)NCC(c1ccccc1)c1ccccc1
MIC99 (Staphylococcus aureus [1]): 1 µg/mL
fractional inhibitory concentration index (FICI) (Staphylococcus aureus [2]): 0.25
Activity (Staphylococcus aureus [3]): Active
Activity (Caenorhabditis elegans [4]): Non-toxic
selectivity ratio [5]: 8
Activity (Staphylococcus aureus [6]): >2 deltalog10CFU/ml
MIC99 (Staphylococcus aureus [7]): 1 µg/mL
Selectivity Index [8]: 32
Activity (Caenorhabditis elegans [9]): Non-toxic
Selectivity Index [10]: 16
MIC99 (Staphylococcus aureus [11]): 2 µg/mL
Activity (Staphylococcus aureus [12]): Active
